{"data": "Assay results gathered from unrelated publications", "target": "Vascular endothelial growth factor receptor 3 (FLT4, Homo sapiens, UniProt P35916)", "note": "Compare with care: the assays were run in different laboratories."}
{"Structure (SMILES)": "Cc1ccc(C(=O)Nc2ccc(CN3CCN(C)CC3)c(C(F)(F)F)c2)cc1C#Cc1cnc2cccnn12", "test": "cell-free assay", "setting": "23.5 nM", "quantity": "remaining signal", "result": "35%"}
{"Structure (SMILES)": "COc1ccc(COc2ccc(Cc3cnc(N)nc3N)cc2OC)cc1", "test": "cell-free assay", "setting": "0.5 µM", "quantity": "remaining signal", "result": "105%"}
{"Structure (SMILES)": "O=C(O)c1cc(-c2ccc(C3CCNCC3)cc2)c2ccc(-c3ccc(C(F)(F)F)cc3)cc2c1", "test": "cell-free assay, competition with immobilised ligand", "setting": "1 µM", "quantity": "remaining binding", "result": "100%"}
{"Structure (SMILES)": "COc1cc2nccc(Oc3ccc(NC(=O)c4c5n(n(-c6ccc(F)cc6)c4=O)CCCC5)cc3)c2cc1OC", "test": "enzyme activity, inhibitor", "setting": "0.1 µM", "quantity": "inhibition", "result": "47%"}
{"Structure (SMILES)": "COc1cc2ncnc(Nc3ccc(Oc4ccccc4)cc3C)c2cc1OC", "test": "enzyme activity, inhibitor", "setting": "1 µM", "quantity": "inhibition", "result": "17%"}
{"Structure (SMILES)": "O=C(O)[C@H]1[C@H](Cn2nnc3ccccc3c2=O)CC[C@@H]1C(=O)c1ccc(OCCC2CCOCC2)cc1", "test": "cell-free assay, competition with immobilised ligand", "setting": "1 µM", "quantity": "remaining binding", "result": "81%"}
{"Structure (SMILES)": "CCOc1cc(-c2nncn2C)ccc1Nc1ncc2cc(C)nc(NCC(C)(C)C)c2n1", "test": "enzyme activity, inhibitor, FRET", "setting": "1 µM", "quantity": "inhibition", "result": "23%"}
{"Structure (SMILES)": "CC(C)(O)c1cncc(-c2nc3ccc(F)cc3n2C2CC2)c1", "test": "cell-free assay, competition with immobilised ligand", "setting": "1 µM", "quantity": "remaining binding", "result": "100%"}
{"Structure (SMILES)": "Cc1sc(C(=O)NC2COC2)cc1-n1cc(NC(=O)Nc2c(F)cccc2Cl)cn1", "test": "enzyme activity, inhibitor", "setting": "10 µM", "quantity": "remaining activity", "result": "79.2%"}
{"Structure (SMILES)": "CNC(=O)c1cc2c(Oc3ccc(NC(=O)C4(C(=O)Nc5ccc(F)cc5)CC4)cc3)ccnc2cc1OC", "test": "enzyme activity, inhibitor, radiometric", "setting": "1 µM", "quantity": "inhibition", "result": "102%"}
{"Structure (SMILES)": "O=C(Nc1cnn(-c2csc(C(=O)NC3COC3)c2)c1)Nc1ccccc1Cl", "test": "enzyme activity, inhibitor", "setting": "5 µM", "quantity": "remaining activity", "result": "93.5%"}
{"Structure (SMILES)": "CCCCN(CCCC)C(=O)CN1C[C@H](c2cc(OC)c3c(c2)OCO3)[C@@H](C(=O)O)[C@@H]1CC(C)(C)CCC", "test": "cell-free assay, competition with immobilised ligand", "setting": "1 µM", "quantity": "remaining binding", "result": "100%"}
{"Structure (SMILES)": "CCCOc1ccc(OC)c(F)c1C(=O)c1ccc(C(=O)N[C@@H]2CNC[C@H]2NC(=O)c2ccc3[nH]ncc3c2)cc1", "test": "enzyme activity, inhibitor", "setting": "10 µM", "quantity": "remaining activity", "result": "8%"}
{"Structure (SMILES)": "O=C1Nc2ccc(Cl)cc2C1=Cc1cc(Cl)c(O)c(Cl)c1", "test": "cell-free assay", "setting": "0.5 µM", "quantity": "remaining signal", "result": "87.3%"}
{"Structure (SMILES)": "CCCS(=O)(=O)Nc1ccc(F)c(C(=O)c2c[nH]c3ncc(-c4ccc(Cl)cc4)cc23)c1F", "test": "enzyme activity, inhibitor", "setting": "1 µM", "quantity": "inhibition", "result": "< 10%"}
{"Structure (SMILES)": "Cc1cc(NC(=O)c2cccc(S(F)(F)(F)(F)F)c2)cc(-n2ccn3nc(-c4cccnc4)cc23)c1", "test": "cell-free assay, competition with immobilised ligand", "setting": "1 µM", "quantity": "remaining binding", "result": "82.3%"}
{"Structure (SMILES)": "N#CCCc1ccc2c(c1)-c1[nH]c3ccc([N+](=O)[O-])cc3c1CC(=O)N2", "test": "cell-free assay", "setting": "0.5 µM", "quantity": "remaining signal", "result": "66.5%"}
{"Structure (SMILES)": "COc1cc(Cl)c(C(=O)N[C@@H](CN[C@H]2CC[C@@H](N)CC2)Cc2ccc(C#N)cc2)cc1-c1ccc(CN[C@H](C)c2ccc(C)cc2)o1", "test": "enzyme activity, inhibitor", "setting": "1 µM", "quantity": "remaining activity", "result": "93%"}
{"Structure (SMILES)": "Clc1ccc(Nc2nnc(Cc3ccncc3)c3ccccc23)cc1", "test": "cell-free assay", "setting": "0.5 µM", "quantity": "remaining signal", "result": "62.8%"}
{"Structure (SMILES)": "O=C(N[C@H]1CCCCC/C=C\\C2C[C@@]2(C(=O)O)NC(=O)[C@@H]2C[C@@H](Oc3ccncc3)CN2C1=O)OC1CCCC1 (some centres unmarked)", "test": "cell-free assay, competition with immobilised ligand", "setting": "1 µM", "quantity": "remaining binding", "result": "93%"}
